A short description of assay [1]: Inhibition of glucose-induced insulin secretion in Wistar rat pancreatic beta islets assessed as residual insulin secretion at 10 uM relative to control. The format is functional.
Assay [2] in a line: Inhibition of glucose-induced insulin secretion in Wistar rat pancreatic beta islets assessed as residual insulin secretion at 1 uM relative to control. The format is functional.
Assay [3] can be described thus: Inhibition of glucose-induced insulin secretion in Wistar rat pancreatic beta islets assessed as residual insulin secretion relative to control. The assay is classed as functional. In short, it runs like this:
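Groups of 10 islets from adult fed Wistar rats were preincubated for 30 min at 37 °C in bicarbonate salt medium with 2.8 mM glucose and 0.5% albumin, gassed with O2/CO2. They were then incubated for 90 min in the same medium with 16.7 mM glucose plus drug. Insulin was measured by radioimmunoassay and expressed as % of drug-free 16.7 mM glucose control. Values are mean ± SEM (n).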

In assay [4] the test system is Aorta. Nature of the assay: Myorelaxant activity in potassium depolarized Wistar rat aorta rings assessed as relaxation of KCl-induced contraction. The format is functional, tissue-based. The procedure, abridged:
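Thoracic aorta rings (3–4 mm) from adult fed Wistar rats were equilibrated for 60 min, then contracted with 30 mM KCl. Drug was added cumulatively up to maximal relaxation or 300 µM, and isometric tension was recorded. Relaxation was expressed as % of the KCl contraction. EC50 (50% inhibition of the KCl plateau) was derived from dose–response curves. Values are mean ± SEM (n).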

Assay [5] concerns Aorta. Description: Ratio of IC50 for glucose-induced insulin secretion in Wistar rat pancreatic beta islets to EC50 for myorelaxant activity in Wistar rat aorta rings. The format is functional. In short, it runs like this: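 Selectivity ratio: the estimated IC50 for inhibition of 16.7 mM glucose-induced insulin release from incubated islets, divided by the EC50 for relaxing 30 mM KCl-contracted rat aortic rings.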

A short description of assay [6]: Activation of KATP channel assessed as increase in rate of [86Rb] fractional outflow in perfused Wistar rat pancreatic beta islets at 10 uM. The procedure, abridged: (§1)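 Islets from adult fed Wistar rats, in groups of 100, were loaded for 60 min at 37 °C in medium with 16.7 mM glucose plus either 86Rb (0.15–0.25 mmol/L) or 45Ca (0.02–0.04 mmol/L). They were washed three times and then perifused at 1.0 mL/min. Effluent was collected each minute from min 31 to 90. Outflow was expressed as fractional outflow rate (% of instantaneous islet content per min). Insulin in the effluent was measured by radioimmunoassay against a rat insulin standard.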

Assay [7] in a line: Activation of KATP channel assessed as increase in rate of [86Rb] fractional outflow in perfused Wistar rat pancreatic beta islets in presence of glibenclamide at 10 uM. The procedure, abridged: as §1
A short description of assay [8]: Activation of KATP channel assessed as increase in rate of [45Ca] fractional outflow in perfused Wistar rat pancreatic beta islets at 10 uM. In short, it runs like this: as §1
Assay [9] can be described thus: Activation of KATP channel assessed as increase in rate of [45Ca] fractional outflow in perfused Wistar rat pancreatic beta islets at 10 uM in absence of extracellular calcium. The procedure, abridged: as §1
The nature of assay [10]: Activation of KATP channel assessed as reduction of glucose-induced rise in cytosolic calcium concentration in Wistar rat pancreatic beta islets at 10 uM by calcium fluorimetry. The procedure, abridged:
(§2)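 Dispersed rat islet cells were cultured for 72 h on coverslips, then loaded with fura-2 AM (2 µmol/L) for 1 h. Cells were perifused in bicarbonate salt medium with 2.8 mM glucose, gassed with O2/CO2. The rise in [Ca2+]i was evoked by 20 mM glucose or by 50 mM KCl, with NaCl lowered to keep osmolarity constant. Drug was 10 µM. Dual-excitation (340/380 nm, emission 510 nm) ratio F340/F380 was recorded in single cells, on different cell populations.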

Assay [11] can be described thus: Activation of KATP channel assessed as reduction of KCl-induced rise in calcium concentration in Wistar rat pancreatic beta islets at 10 uM by calcium fluorimetry. In short, it runs like this:
as §2

Assay [12] can be described thus: Activation of KATP channel assessed as insulin release in perfused Wistar rat pancreatic beta islets at 10 uM. In short, it runs like this:
as §1

Calls of active or inactive are those of the source. No cut-off for these calls is given here.

In general, IC50 refers to the concentration that gives 50% inhibition. By EC50 is commonly meant the concentration giving half of the maximal effect. Consider `CC1(C)CC(NC(=S)Nc2cccc(Cl)c2)c2cc(Cl)ccc2O1` (centres undefined), for which the Activity in assay [1] is 16.2%; in [2], 89.5%. Moreover, in assay [3], the concentration for half-maximal inhibition (IC50) is 3.12 µM. For the same molecule, the EC50 in assay [4] is above 10 µM. Moreover, the “Ratio IC50/EC50” value in [5] was below 0.31.

On to `CC1(C)CC(NC(=S)Nc2ccccc2Cl)c2cc(Cl)ccc2O1` (centres undefined), for which the Activity in assay [1] stood at 68.2%. Moreover, in assay [4], the EC50 was 3.2 µM.

With `CC(C)NC1=NS(=O)(=O)c2cc(Cl)ccc2N1`, the Activity in assay [1] turned out to be 4.9%; in assay [2] it was 36.2%. Besides, in [3], the IC50 was found to be 0.73 µM. The EC50 in assay [4] was found to be 36.3 µM. The “Ratio IC50/EC50” value in assay [5] is 0.02.

As for `Cc1ccccc1NC(=S)NC1CC(C)(C)Oc2ccc(Cl)cc21` (centres undefined), the Activity in assay [1] is 69%. In assay [4], the EC50 is above 30 µM.

Regarding `Cc1ccc(NC(=S)NC2CC(C)(C)Oc3ccc(Br)cc32)cc1` (centres undefined), the Activity in assay [1] is reported as 52.2%. For the same molecule, in assay [4], the EC50 is above 30 µM.

On to `CC1(C)CC(NC(=S)Nc2ccccc2)c2cc(Cl)ccc2O1` (centres undefined), for which the Activity in assay [1] is given as 46.6%. For the same molecule, the EC50 in assay [4] amounted to 11.1 µM.

`CC1(C)CC(NC(=S)Nc2ccc(Cl)cc2)c2cc(F)ccc2O1` (centres undefined): the Activity amounted to 10.5% in assay [1] and 77.5% in assay [2]. For the same molecule, the IC50 in [3] was 2.3 µM. Further, the EC50 in [4] is above 10 µM. Also, the “Ratio IC50/EC50” value in assay [5] is reported as below 0.23. Also, the outcome in [6], in [8], in assay [10] and in assay [12] was Active. Further, the result in assay [7], in assay [9] and in assay [11] was inactive.

On to `CC1(C)CC(NC(=S)Nc2ccccc2)c2cc(Br)ccc2O1` (centres undefined), for which the Activity in assay [1] was 32.8%. In assay [4], the EC50 stood at 51.5 µM.

For `CC1(C)CC(NC(=S)Nc2ccc(Cl)cc2)c2cc(Cl)ccc2O1` (centres undefined), the Activity is 8.9% in assay [1] and 87.9% in [2]. Also, the IC50 in assay [3] was 2.75 µM. In addition, in assay [4], the half-maximal effective concentration (EC50) was above 10 µM. The “Ratio IC50/EC50” value in assay [5] is given as below 0.27.

As for `Cc1cccc(NC(=S)NC2CC(C)(C)Oc3ccc(F)cc32)c1` (centres undefined), the Activity in assay [1] was 53.1%. Further, the EC50 in [4] was 7.3 µM.

As for `Cc1cccc(NC(=S)NC2CC(C)(C)Oc3ccc(Br)cc32)c1` (centres undefined), the Activity in [1] is on record as 37.2%. For the same molecule, the EC50 in assay [4] was above 30 µM.

Turning to `CC1(C)CC(NC(=S)Nc2ccccc2Cl)c2cc(F)ccc2O1` (centres undefined), the Activity in [1] is reported as 81.3%. Further, the EC50 in [4] was determined as 24.4 µM.

As to `CC1(C)CC(NC(=S)Nc2ccccc2)c2cc(F)ccc2O1` (centres undefined), the Activity in assay [1] was 63.2%. Besides, the EC50 in [4] came to 7.6 µM.

With `Cc1ccccc1NC(=S)NC1CC(C)(C)Oc2ccc(Br)cc21` (centres undefined), the Activity in [1] was found to be 57%. In addition, the EC50 in assay [4] was above 30 µM.

With `Cc1ccccc1NC(=S)NC1CC(C)(C)Oc2ccc(F)cc21` (centres undefined), the Activity in assay [1] stood at 69.8%. In addition, the EC50 in assay [4] was 11.1 µM.

With `CC1(C)CC(NC(=S)Nc2cccc(Cl)c2)c2cc(F)ccc2O1` (centres undefined), the Activity was 18% in [1] and 90.2% in assay [2]. Further, the half-inhibitory concentration (IC50) in [3] was 3.25 µM. The EC50 in assay [4] is above 10 µM. In addition, the “Ratio IC50/EC50” value in assay [5] is below 0.32.

For `COc1cccc(NC(=S)NC2CC(C)(C)Oc3ccc(Cl)cc32)c1` (centres undefined), the Activity in assay [1] turned out to be 34.3%. Further, the EC50 in [4] was determined as 2.9 µM.

For `CC1(C)CC(NC(=S)Nc2cccc(Cl)c2)c2cc(Br)ccc2O1` (centres undefined), the Activity in [1] was 23%; in assay [2], 74.6%. Also, the IC50 in assay [3] was 2.59 µM. In assay [4], the EC50 is above 10 µM. In assay [5], the “Ratio IC50/EC50” value was below 0.25.

Consider `CC1=Nc2ccc(Cl)cc2S(=O)(=O)N1` [DIAZOXIDE], for which the results for the Activity in assay [1] and in assay [2] were 73.9% and 87.5%, respectively. Also, the “Ratio IC50/EC50” value in assay [5] was 1.01.

As to `Cc1ccc(NC(=S)NC2CC(C)(C)Oc3ccc(Cl)cc32)cc1` (centres undefined), the Activity in assay [1] was determined as 32.8%. The EC50 in assay [4] was above 30 µM.

Consider `CC1(C)CC(NC(=S)Nc2ccccc2Cl)c2cc(Br)ccc2O1` (centres undefined), for which, in assay [1], the Activity stood at 57.5%. In [4], the EC50 worked out at 6.5 µM.

For `CC1(C)CC(NC(=S)Nc2ccc(Cl)cc2)c2cc(Br)ccc2O1` (centres undefined), the Activity is 12.2% in [1] and 75.7% in [2]. Also, the half-inhibitory concentration (IC50) in assay [3] was found to be 2.26 µM. Also, the concentration for a half-maximal effect (EC50) in assay [4] is above 10 µM. In addition, in assay [5], the “Ratio IC50/EC50” value is below 0.22. Further, the outcome in assay [6] and in assay [10] was Active. For the same molecule, the result in [7] and in assay [11] was inactive.

As to `COc1ccccc1NC(=S)NC1CC(C)(C)Oc2ccc(F)cc21` (centres undefined), in [1], the Activity turned out to be 82.9%. Further, the EC50 in assay [4] was above 10 µM.

On to `COc1ccc(NC(=S)NC2CC(C)(C)Oc3ccc(Br)cc32)cc1` (centres undefined), for which the Activity in assay [1] is reported as 53.1%. Also, in assay [4], the EC50 was above 10 µM.

As to `COc1cccc(NC(=S)NC2CC(C)(C)Oc3ccc(F)cc32)c1` (centres undefined), in assay [1], the Activity turned out to be 52%. Moreover, the concentration giving a half-maximal response (EC50) in [4] is 6.2 µM.

Consider `CC1(C)Oc2ccc(C#N)cc2C(N2CCCC2=O)C1O` (racemic) [CROMAKALIM], for which the results for the Activity in [1] and in assay [2] were 94.4% and 95.3%, respectively. In assay [3], the concentration for half-maximal inhibition (IC50) is above 100 µM. Besides, the EC50 in assay [4] came to 0.13 µM. Also, the “Ratio IC50/EC50” value in assay [5] is reported as above 770.

As for `COc1ccc(NC(=S)NC2CC(C)(C)Oc3ccc(Cl)cc32)cc1` (centres undefined), the Activity in assay [1] is reported as 50.4%. Besides, the half-maximal effective concentration (EC50) in [4] came to 12.7 µM.

As for `CC(N/C(=N\C#N)Nc1ccncc1)C(C)(C)C` (racemic) [PINACIDIL ANHYDROUS], in assay [3], the concentration for half-maximal inhibition (IC50) was above 100 µM. Besides, the EC50 in [4] was 0.35 µM.

As for `COc1cccc(NC(=S)NC2CC(C)(C)Oc3ccc(Br)cc32)c1` (centres undefined), the Activity in [1] came to 36.6%. The EC50 in [4] is above 10 µM.

Consider `COc1ccccc1NC(=S)NC1CC(C)(C)Oc2ccc(Br)cc21` (centres undefined), for which the Activity in assay [1] came out at 65.1%. In addition, the EC50 in [4] was above 10 µM.

Regarding `COc1ccccc1NC(=S)NC1CC(C)(C)Oc2ccc(Cl)cc21` (centres undefined), the Activity in assay [1] amounted to 76.8%. Moreover, the EC50 in assay [4] is 5.5 µM.

As to `Cc1cccc(NC(=S)NC2CC(C)(C)Oc3ccc(Cl)cc32)c1` (centres undefined), in assay [1], the Activity turned out to be 43%. Moreover, the concentration giving a half-maximal response (EC50) in assay [4] is 137 µM.

For `COc1ccc(NC(=S)NC2CC(C)(C)Oc3ccc(F)cc32)cc1` (centres undefined), the Activity in assay [1] is 73.8%. In assay [4], the EC50 worked out at 21.6 µM.

For the molecule `Cc1ccc(NC(=S)NC2CC(C)(C)Oc3ccc(F)cc32)cc1` (centres undefined), the Activity in assay [1] is listed as 60.2%. For the same molecule, the concentration giving a half-maximal response (EC50) in assay [4] was above 30 µM.

These data come from ChEMBL document CHEMBL1150250, “New R/S-3,4-dihydro-2,2-dimethyl-6-halo-4-(phenylaminothiocarbonylamino)-2H-1-benzopyrans structurally related to (+/-)-cromakalim as tissue-selective pancreatic beta-cell K(ATP) channel openers” (Bioorg Med Chem, 2008).
